Bioassay records: PubChem, Johns Hopkins Ion Channel Center
KCNQ1 act – potentiators or activators of KCNQ1 channel, primary screen, cell-based, thallium flux, high-throughput. Potassium voltage-gated channel subfamily KQT member 1 (Homo sapiens), P51787. CHO-K1 KCNQ1, thallium flux FluxOR fluorescence; stronger effect = higher value. B-score at 10 µM. 310,000 compounds, 0.35% hits;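 active = fluorescence ratio B-score, a plate-corrected score, at least three library SD, with initial intensity B-score within 5 SD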
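Assay system: CHO-K1 cells stably expressing KCNQ1; Medium: assay buffer with matched DMSO; Also added: K+/Tl+ depolarizing stimulus; Dosing: single dose; Timing: dye 90 min, compound 20 min, room temperature; Measured by: kinetic FluxOR thallium fluorescence, 10-s 1-Hz baseline, 110-s post-stimulus read; Read-out: peak-minus-minimum fluorescence over initial fluorescence, negative-control normalized, B-scored.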
KCNK3 inh – human KCNK3 channel inhibitors, primary screen, CHO cells, FluxOR thallium flux, B-score; B-score at 10 µM; Potassium channel subfamily K member 3 (Homo sapiens), O14649; 340,000 compounds, 0.84% hits; FluxOR fluorescence; stronger effect = lower value;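 active = B-score under library mean minus 4 SD, starting fluorescence ratio at most library mean plus 5 SD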;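 note: more negative B-score means stronger inhibition of thallium flux through KCNK3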
Kir21 inh – inhibitors of mouse Kir2.1 inward-rectifier potassium channel. 310,000 compounds, 0.85% hits. HEK293-Kir2.1, FluxOR thallium flux fluorescence; stronger effect = lower value. AID 1672, 2009. Inward rectifier potassium channel 2 (Mus musculus), P35561. B-score at 10 µM;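 active = fluorescence ratio B-score at or below minus 3 SD of library scores, with starting-brightness B-score within 2 SD, cut at about -4.2 in these data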;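 note: channel flux triggered by added potassium and thallium sulfate stimulus; B-score of peak minus minimum fluorescence over baseline after thallium stimulus; more negative B-score means stronger Kir2.1 block with less thallium influx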
Target sequence (P35561 whole entry, looked up): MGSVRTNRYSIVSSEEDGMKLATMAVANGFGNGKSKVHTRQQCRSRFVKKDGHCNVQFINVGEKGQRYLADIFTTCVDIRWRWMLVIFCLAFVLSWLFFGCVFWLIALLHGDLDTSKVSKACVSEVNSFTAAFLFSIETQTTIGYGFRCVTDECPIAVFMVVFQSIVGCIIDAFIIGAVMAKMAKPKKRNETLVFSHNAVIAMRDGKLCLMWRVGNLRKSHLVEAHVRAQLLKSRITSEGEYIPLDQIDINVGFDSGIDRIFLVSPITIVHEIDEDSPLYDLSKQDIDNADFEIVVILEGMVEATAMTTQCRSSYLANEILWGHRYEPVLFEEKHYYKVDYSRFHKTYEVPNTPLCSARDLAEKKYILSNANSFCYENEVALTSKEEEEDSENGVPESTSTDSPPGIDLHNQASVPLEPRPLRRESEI
KCNK9 inh – KCNK9 potassium channel inhibitors, primary screen, HEK293 cells, thallium flux. 310,000 compounds, 1.2% hits. FluxOR thallium flux fluorescence; stronger effect = lower value. Potassium channel subfamily K member 9 (Homo sapiens), Q9NPC2. B-score at 10 µM. AID 488922, 2010;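 active = ratio B-score over 3 SD below the library mean, with starting fluorescence within 5 SD of its mean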;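 note: negative B-score means less thallium flux so channel inhibition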
KCNQ1 block – inhibitors of human KCNQ1 channel, primary screen, cell-based, thallium flux, high-throughput. Potassium voltage-gated channel subfamily KQT member 1 (Homo sapiens), P51787. CHO-K1 KCNQ1, FluxOR thallium flux fluorescence; stronger effect = higher value. B-score at 10 µM. 310,000 compounds, 1.3% hits;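 active = compounds whose thallium flux B-score, printed positive for inhibition, exceeds three library SD while starting fluorescence stays within three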;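 note: channel opened by potassium depolarization with thallium stimulus after 20 min compound exposure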
hERG rescue – hERG rescue from dofetilide block, primary screen, cell-based, CHO-hERG, FluxOR thallium flux, dofetilide IC70 | dofetilide IC70 present | activation (rescue from dofetilide block), less the hit threshold, % at 10 µM | Voltage-gated inwardly rectifying potassium channel KCNH2 (Homo sapiens), Q12809 | AID 1511, 2009 | 310,000 compounds, 0.51% hits;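 active = activation above the mean of controls blocked by dofetilide plus 5 SD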;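 note: thallium influx through hERG after potassium depolarization seen as dye fluorescence rise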
Active calls of the source: *; i = inactive; . = not tested or not shown. An excerpt weighted towards active compounds, which were near 3.7% of everything screened.

SMILES	KCNQ1 act	KCNK3 inh	Kir21 inh	KCNK9 inh	KCNQ1 block	hERG rescue
CCNC(=S)Nc1ccccc1-c1ccccc1	i	i	-0.7	i	i	-2.5
COc1cccc(C(c2nnnn2Cc2ccco2)N2CCN(c3cccc(C)c3C)CC2)c1OC (stereo unspecified)	i	i	0.14	-6.75*	6*	-5.8
CNCCCCOc1ccc(C(C)(C)C)cc1Cl	i	i	-4.87*	i	i	-11.2
Clc1ccc(-c2ccc(CN3CCCCC3)o2)cc1	i	i	0.08	i	i	-7.8
Cc1ccc(C#CC[N+]2(CC#Cc3ccc(C)cc3)CCCCC2)cc1	i	i	-6.81*	i	12*	-30.4
Cc1ccc(C(C)C)c(OCC(=O)OCc2c(C)noc2C)c1	i	i	0.04	-7.37*	i	-6.8
COc1ccc(C(=O)NC(=S)N(Cc2ccccc2)Cc2ccccc2)cc1	85*	i	0.17	i	i	33.3*
CCOCCCNc1nc2c(C)cccn2c(=O)c1/C=C1\SC(=S)N(C(C)CC)C1=O (stereo unspecified)	i	i	-0.18	i	7*	-15.7
S=c1[nH]nc(-c2ccco2)n1/N=C/c1cccc(Cl)c1Cl	15*	i	-0.01	i	i	-0.3
COc1ccc(S(N)(=O)=O)cc1C(=O)OCCCC(=O)c1ccccc1	.	i	.	.	.	.
O=C(NCc1ccccn1)c1ccccc1OCc1ccc(F)cc1	i	i	-1.07	i	i	-16.7
Cc1ccc(Cl)cc1NC(=O)C1CCCN(S(C)(=O)=O)C1 (stereo unspecified)	i	i	-1.18	i	i	-4.5
N/C(=N/O)c1ccccc1N1CCC(Cc2ccccc2)CC1	i	i	-0.65	i	i	-11.0
COc1ccccc1C(=O)Nc1cc(Cl)ccc1O	i	i	0.24	i	i	-5.5
CCNC(=O)COC(=O)c1cc(S(=O)(=O)N2CCCc3ccccc32)ccc1Cl	i	i	-4.39*	i	i	-7.8
COc1ccccc1N1CCN(C2CCCN(Cc3cccc(O)c3)C2)CC1 (stereo unspecified)	i	i	0.5	i	i	-7.4
O=C(NC(=S)N(Cc1ccccc1)Cc1ccccc1)c1ccccc1F	13*	i	-0.3	i	i	16.4*
O=C(NC1CCCCC1)NC1C2CC3CC(C2)CC1C3 (stereo unspecified)	i	i	-1.93	i	i	-2.0
CCC(C)(C)NC(=O)CN(C(=O)C(=O)Nc1ccc2c(c1)OCCO2)C1CC1	i	i	-0.47	i	i	-4.1
O=C(COC(=O)c1ccccn1)NCCc1ccc(Cl)cc1	.	i	.	.	.	.
CCOc1c(OC(C)=O)ccc(/C=C/c2ccc3cccc(OC(C)=O)c3n2)c1[N+](=O)[O-]	i	i	-0.05	i	12*	-12.6
Cc1ccnc(NC(=O)c2ccc(OCC3CCCO3)cc2)c1 (stereo unspecified)	i	i	0.38	i	i	-8.7
Cc1ccc(CNS(=O)(=O)c2ccc3c(c2)CCN3C(=O)CCCC(=O)O)cc1	i	i	0.36	i	i	-13.0
COc1cc(C(=S)N2CCN(C(c3ccccc3)c3ccccc3)CC2)cc(OC)c1O	i	i	0.19	i	i	-4.6
COc1ccc(S(=O)(=O)NCCSc2ccc(C)cc2)cc1OC	i	i	-5.25*	i	i	-4.7
SMILES	KCNQ1 act	KCNK3 inh	Kir21 inh	KCNK9 inh	KCNQ1 block	hERG rescue
CC(C)(C)NC(=O)CN(Cc1cccs1)C(=O)C1COc2ccccc2O1 (stereo unspecified)	i	i	-1.03	i	6*	-23.2
O=C(Nc1ccc([N+](=O)[O-])cn1)c1cc(-c2cccc(Cl)c2)nc2ccccc12	i	i	-0.13	-7.13*	i	-27.5
O=[N+]([O-])c1cccc(/C=N/Nc2cc(Cl)nc(-c3ccccc3)n2)c1	i	-10.4*	0.28	i	12*	-9.2
CSc1ccc(CN(C)C(=O)C(Cc2ccccc2)NC(=O)c2ccccc2)cc1 (stereo unspecified)	i	i	-0.41	i	i	-20.9
CCc1cc2c(COC(=O)c3cccc(NS(C)(=O)=O)c3)cc(=O)oc2cc1O	i	i	-1.44	i	i	-7.6
CCc1ccc(OCC(=O)NC(=S)Nc2ccc(C(C)=O)cc2)c(Br)c1	i	i	1.98	i	i	4.9*
c1ccc(-c2c(-c3ccccc3)n(Cc3ccco3)c3ncnc(NCCCn4ccnc4)c23)cc1	i	i	-2.94	i	12*	-26.2
CC1CCCCC1NC(=O)C1CCC(CNS(=O)(=O)c2cccc3cccnc23)CC1 (stereo unspecified)	i	i	1.25	i	i	-3.8
CN(Cc1ccccc1)C1CCNCC1	i	i	0.32	i	i	-2.5
COc1ccc(NC(=O)CN2C(=O)S/C(=C/c3cccn3-c3ccc(C(=O)O)cc3)C2=O)cc1	i	i	0.08	i	i	15.7*
CCN(CC)CCCNc1ccc(-c2nnc(-c3ccc(OCC(C)C)cc3)o2)cn1	i	i	-6.55*	i	9*	-25.2
CC1CN(S(=O)(=O)c2ccc(C(=O)OCc3ccc(C#N)cc3)cc2)CC(C)O1 (stereo unspecified)	.	i	.	.	.	.
CCN(CC)C(=O)CSc1nc2c(sc(=S)n2-c2ccccc2)c(=O)n1-c1ccc(OC)c(OC)c1	i	i	-0.21	i	i	-10.1
Cc1cc(OCC(=O)Nc2ccccc2C(N)=O)c2c(C)cc(=O)oc2c1	i	i	-1.52	i	i	-6.8
Cc1ccc(S(=O)(=O)N(C)CC(=O)NNC(=O)CCNS(=O)(=O)c2cccc(C)c2)cc1	.	i	.	.	.	.
O=C(COC(=O)c1ccc(Cl)c(S(=O)(=O)NCc2ccccc2)c1)NCC1CCCO1 (stereo unspecified)	i	i	-0.41	i	i	-10.8
CC(NC(=O)Nc1cccc([N+](=O)[O-])c1)(C(F)(F)F)C(F)(F)F	i	i	0.58	i	12*	-22.4
Cc1ccccc1NC(=O)COC(=O)c1c(-c2ccccc2)noc1C	.	i	.	.	.	.
O=C(Nc1ccccc1C(=O)NC(Cc1ccccc1)C(=O)NC1CCCCCC1)c1ccccc1 (stereo unspecified)	i	i	-0.37	i	6*	-5.7
COc1ccc(N2CCN(C(=O)c3ccc(Cl)c(S(=O)(=O)N4CCOCC4)c3)CC2)cc1	.	i	.	.	.	.
COc1ccc2cc(C(=O)NCc3ccccc3)c(=Nc3ccc(C(=O)O)cc3)oc2c1	i	i	0.78	i	i	6.8*
Cc1ccc(C(C)NC(=S)NC2CCCCC2)cc1C (stereo unspecified)	i	i	-5.3*	i	i	6.2*
CN(C)C(CNC(=O)c1cc(-c2ccco2)nc2ccccc12)c1ccccc1 (stereo unspecified)	.	i	.	.	.	.
